# Publication PMC9257745 (Molecular Pharmaceutics, 2022)
# Bridge positions count the residues as written; N and C are the ends.
# Columns and labels:
# [1] = biological target: fatty acid-free HSA (Homo sapiens, UniProt P02768); assay: SPR binding to immobilized HSA; conditions: fatty acid-free HSA immobilized on CM5 sensor chip
# [2] = biological target: human SA (HSA) (Homo sapiens, UniProt P02768); assay: FACS binding specificity of peptide-displayed yeast cells, human albumin; conditions: biotinylated SA, streptavidin-APC, flow cytometer
# Procedure, shortened: (§1)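 Yeast grown in SDCAA at 30 °C for 16 h, then in SG/RCAA at 20 °C for 24 h to display the peptide. Cells labelled 1 h with mouse anti-FLAG and biotinylated albumin, washed in PBST, then stained 1 h with Alexa-488 goat anti-mouse IgG (display) and streptavidin-APC (albumin binding). Fluorescence read by flow cytometry.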
# [3] = biological target: mouse SA (MSA) (Mus musculus, UniProt P07724); assay: FACS binding specificity of peptide-displayed yeast cells, mouse albumin; conditions: biotinylated SA, streptavidin-APC, flow cytometer
# mouse SA (MSA), sequence (P07724 25-608): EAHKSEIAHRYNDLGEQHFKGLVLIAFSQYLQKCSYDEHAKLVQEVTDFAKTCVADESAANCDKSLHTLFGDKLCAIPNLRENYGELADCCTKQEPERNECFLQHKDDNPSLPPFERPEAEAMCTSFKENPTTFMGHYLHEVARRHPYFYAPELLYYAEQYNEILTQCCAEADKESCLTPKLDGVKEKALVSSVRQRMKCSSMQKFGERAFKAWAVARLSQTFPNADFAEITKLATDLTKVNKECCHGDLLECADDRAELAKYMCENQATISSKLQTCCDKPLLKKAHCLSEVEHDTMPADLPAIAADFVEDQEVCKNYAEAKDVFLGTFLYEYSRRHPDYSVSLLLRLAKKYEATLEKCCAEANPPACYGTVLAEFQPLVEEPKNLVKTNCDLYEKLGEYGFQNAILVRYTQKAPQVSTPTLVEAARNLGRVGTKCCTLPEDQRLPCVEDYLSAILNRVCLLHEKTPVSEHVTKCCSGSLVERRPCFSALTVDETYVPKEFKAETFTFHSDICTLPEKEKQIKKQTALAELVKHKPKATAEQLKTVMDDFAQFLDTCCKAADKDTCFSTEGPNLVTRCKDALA
# Procedure, shortened: as §1
# [4] = biological target: albumin of cynomolgus monkey (Macaca fascicularis, UniProt A2V9Z4); type: binding; conditions: yeast-displayed peptide, biotinylated SA, streptavidin-APC, flow cytometer
# albumin of cynomolgus monkey, sequence (A2V9Z4 25-608): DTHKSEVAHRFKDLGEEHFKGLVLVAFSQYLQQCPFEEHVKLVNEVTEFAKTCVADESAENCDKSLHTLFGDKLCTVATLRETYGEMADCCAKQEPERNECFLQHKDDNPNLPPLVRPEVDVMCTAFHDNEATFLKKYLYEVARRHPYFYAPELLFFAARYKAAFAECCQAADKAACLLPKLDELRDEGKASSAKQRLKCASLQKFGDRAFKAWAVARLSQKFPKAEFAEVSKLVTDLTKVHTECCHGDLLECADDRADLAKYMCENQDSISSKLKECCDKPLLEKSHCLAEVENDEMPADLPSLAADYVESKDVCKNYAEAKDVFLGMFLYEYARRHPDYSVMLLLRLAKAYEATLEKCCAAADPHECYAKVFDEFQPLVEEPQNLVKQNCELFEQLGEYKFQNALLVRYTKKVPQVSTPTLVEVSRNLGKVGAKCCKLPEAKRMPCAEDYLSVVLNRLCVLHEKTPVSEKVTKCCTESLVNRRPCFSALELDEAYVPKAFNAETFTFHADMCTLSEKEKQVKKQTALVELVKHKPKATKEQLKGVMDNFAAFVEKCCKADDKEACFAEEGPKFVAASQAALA
# Procedure, shortened: as §1
# [5] = biological target: albumin of rat (Rattus norvegicus, UniProt P02770); assay: FACS binding specificity of peptide-displayed yeast cells, rat albumin; conditions: biotinylated SA, streptavidin-APC, flow cytometer
# albumin of rat, sequence (P02770 25-608): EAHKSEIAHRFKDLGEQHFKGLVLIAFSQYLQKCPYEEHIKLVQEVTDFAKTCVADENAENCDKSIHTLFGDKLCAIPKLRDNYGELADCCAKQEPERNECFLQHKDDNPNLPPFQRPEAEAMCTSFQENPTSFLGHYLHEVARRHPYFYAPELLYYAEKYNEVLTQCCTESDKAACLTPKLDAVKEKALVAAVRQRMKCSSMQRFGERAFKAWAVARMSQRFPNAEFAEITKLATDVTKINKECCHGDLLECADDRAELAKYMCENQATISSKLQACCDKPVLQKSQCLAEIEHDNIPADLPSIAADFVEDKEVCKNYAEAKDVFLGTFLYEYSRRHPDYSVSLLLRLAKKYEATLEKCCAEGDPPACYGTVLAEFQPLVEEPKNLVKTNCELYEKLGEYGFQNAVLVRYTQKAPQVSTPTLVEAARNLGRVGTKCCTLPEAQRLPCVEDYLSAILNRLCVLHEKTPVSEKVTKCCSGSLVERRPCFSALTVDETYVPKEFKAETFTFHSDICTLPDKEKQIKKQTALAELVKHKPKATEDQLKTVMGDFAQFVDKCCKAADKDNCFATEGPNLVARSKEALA
# Procedure, shortened: as §1
# [6] = tested on: trypsin; assay: Tryptic digestion assay; type: in vitro ADME; conditions: pH 8
# Procedure, shortened: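 Peptide at 150 μM incubated with trypsin (substrate:enzyme 5000:1) at 37 °C in 100 mM Tris–HCl, pH 8.0. Aliquots taken at intervals and quenched with 1 M HCl. Remaining peptide measured by RP-HPLC and plotted as natural log against time, n = 3.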
# [7] = tested on: healthy ddy mice; assay: Hypoglycemic effect, blood glucose after subcutaneous administration to mice; type: in vivo, mouse; conditions: 38 μg/kg insulin, 16 h-fasted healthy male ddy mice, mean ± S.E of 4–7 experiments
substance,measurement,setting,value
Ac-CAAELAALEAELAALEGVNFGVVLFRGELAALKAKLAALKAYC-NH2 (disulfide 1-43; N-terminus assumed) [AY-VE],Kd,[1],65 ± 39 nM
same,Binding of yeast clone to albumin of human (FACS),[2],affinity
same,Binding of yeast clone to albumin of mouse (FACS),[3],affinity
same,Binding of yeast clone to albumin of cynomolgus monkey (FACS),[4],no affinity
same,Binding of yeast clone to albumin of rat (FACS),[5],no affinity
same,half-life at 150 μM,[6],190 ± 10 min
Ac-ELAALEAELAALEGVNFGVVLFRGELAALKAKLAALKAY-NH2 (N-terminus assumed) [AY-VE-dS],half-life at 150 μM,[6],56 ± 1 min
Ac-GVNFGVVLFRGELAALKAKLAALKAY-NH2 (N-terminus assumed) [AY-VE-dN],half-life at 150 μM,[6],6.3 ± 0.4 min
insulin: Recombinant human insulin,Time of peak of hypoglycemic effect after administration,[7],1 h
